Measurements: PubChem BioAssay
The source made the active and inactive calls.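 The calls were made as follows, unless noted: active = fluorescence slope higher than the sample average by over 3 SD (cut at about -0.22 in these data, passing the limit was not always enough); inactive = the rest.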

Assays:
[1] = inhibitors of TNFa-induced NFkB p65 translocation, primary screen, imaging, HUVEC, MLSMR starter and 10KST1 sets (AID 438;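 active = inhibition above 20% together with a positive visual image hit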;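 also: compound added about 3h40 before a 20 min TNFalpha stimulation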;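 as to inhibition: signal is the nuclear over cytoplasmic p65 intensity ratio per well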); conditions: HUVEC TNFa-induced p65 nuclear translocation; cell count: measured here: nuclei count (cytotoxicity indicator), at 2.08 µM; inhibition: at 2 µM, stronger effect = higher value, 0% TNFa-plus-vehicle, 100% no-TNFa wells
[2] = inhibitors of mutant huntingtin aggregation, primary screen, imaging, exon1htt(103Q)mCFP cells, high-content imaging (AID 483;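 active = visual image review flags a hit and inhibition of aggregation exceeds 20%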;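 also: compound exposure lasted 3 days before fixation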;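 as to nuclei count: percent of the per-plate median nuclei count of sample wells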); conditions: exon1htt(103Q)mCFP cell line, aggregate imaging, at 2 µM; inhibition of aggregation: stronger effect = higher value; nuclei count: measured here: cell count, toxicity
[3] = inhibitors of E-selectin induction by TNFa, primary screen, imaging, HUVEC, immunofluorescence, MLSMR starter and 10KST1 sets (AID 487;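 active = visually confirmed hit in the image check and inhibition above 20%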;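 as to inhibition: signal is fraction of cell area covered by stained E-selectin grains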;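 as to nuclei count: 100% = median nuclei count of all wells on the same plate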); conditions: HUVEC TNFalpha-induced E-selectin immunofluorescence imaging, at 2 µM; inhibition: stronger effect = higher value; nuclei count: measured here: cell number, toxicity
[4] = target: Voltage-gated potassium channel subunit beta-2 (Rattus norvegicus) (UniProt P62483); test: KvBeta enzyme negative modulators, primary screen, biochemical, NADPH fluorescence (AID 622); conditions: recombinant KvBeta, 4-cyanobenzaldehyde reduction, at 10 µM, stronger effect = higher value;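 also: slope of raw intensity against log time taken from 70 to 1610 s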
Chain of Voltage-gated potassium channel subunit beta-2 (Rattus norvegicus) (P62483 whole entry, looked up): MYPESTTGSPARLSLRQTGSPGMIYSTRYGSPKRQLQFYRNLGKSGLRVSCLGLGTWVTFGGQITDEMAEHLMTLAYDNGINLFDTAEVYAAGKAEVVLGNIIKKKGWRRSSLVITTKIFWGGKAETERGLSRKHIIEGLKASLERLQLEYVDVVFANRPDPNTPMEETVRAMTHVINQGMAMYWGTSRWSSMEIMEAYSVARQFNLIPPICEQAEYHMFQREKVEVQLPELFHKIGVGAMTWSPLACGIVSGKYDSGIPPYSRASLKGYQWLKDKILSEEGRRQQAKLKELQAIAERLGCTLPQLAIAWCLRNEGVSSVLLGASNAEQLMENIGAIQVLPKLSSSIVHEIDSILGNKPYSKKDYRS

[5] = target: Voltage-gated potassium channel subunit beta-2 (Rattus norvegicus) (UniProt P62483); test: KvBeta positive modulators, primary screen, biochemical, NADPH fluorescence (AID 623;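 active = NADPH fluorescence slope more negative than the mean of all samples by about 3 SD, 99.7% confidence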;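 also: fluorescence intensity change per second fitted from 20 to 320 s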); conditions: Recombinant KvBeta, NADPH fluorescence decrease slope, 10 min; at 10 µM; stronger effect = lower value
[6] = target: Muscarinic acetylcholine receptor M4 (Homo sapiens) (UniProt P08173); test: compounds altering M4/GIRK thallium flux, either direction, primary screen, M4 allosteric agonist project, cell-based, HEK293 M4/GIRK, BTC-AM (AID 625;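 active = fluorescence slope after compound addition differing from the mean of all tested samples at 99.7% confidence, mostly higher but some lower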;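 also: thallium influx through GIRK channels coupled to M4 in HEK293 cells with BTC-AM dye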); conditions: at 10 µM, actives lie on both sides
Chain of Muscarinic acetylcholine receptor M4 (Homo sapiens) (P08173 whole entry, looked up): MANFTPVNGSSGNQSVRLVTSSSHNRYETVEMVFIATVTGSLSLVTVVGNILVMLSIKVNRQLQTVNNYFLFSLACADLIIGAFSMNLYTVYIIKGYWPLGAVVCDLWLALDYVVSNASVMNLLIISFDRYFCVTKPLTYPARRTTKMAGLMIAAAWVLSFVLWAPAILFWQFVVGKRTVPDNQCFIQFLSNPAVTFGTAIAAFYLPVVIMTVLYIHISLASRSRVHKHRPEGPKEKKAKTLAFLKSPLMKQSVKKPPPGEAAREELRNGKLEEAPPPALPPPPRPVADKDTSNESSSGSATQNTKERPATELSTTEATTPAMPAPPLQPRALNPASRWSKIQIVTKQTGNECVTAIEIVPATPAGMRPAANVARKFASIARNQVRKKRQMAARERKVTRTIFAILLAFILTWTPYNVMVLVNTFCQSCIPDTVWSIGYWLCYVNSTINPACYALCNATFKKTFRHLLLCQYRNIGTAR
Method in brief: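 Material: HEK293 cells with M4 receptor and GIRK channels; Times: cells overnight at 37 °C, BTC-AM loading 1 h, reads 2 min total; Technique: kinetic BTC-AM fluorescence sampled at 1 Hz, 10 s pre-addition baseline; Read-out basis: slope over 15–24 s of trace normalized to starting intensity; Controls: carbachol positive, DMSO negative.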

[7] = inhibitors of Sendai virus-induced IRF3 signaling, primary screen, TLR/RLR signaling modifier project, cell-based, Sendai virus stimulus, luciferase, 10K MLSCN set (AID 602276;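 active = inhibition at or above 50% at 10 µM; inactive = inhibition below 50%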;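 also: firefly luciferase from ISG56 promoter only with Renilla not read in this screen; 0% = Sendai virus plus DMSO and 100% = medium plus DMSO without virus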); conditions: HEK293 RL24 IRF3 luciferase reporter, at 10 µM, stronger effect = higher value
[8] = inhibitors of poly I:C-induced TLR3 signaling, primary screen, cell-based, poly I:C stimulus, luciferase, 10K MLSCN set (AID 602277;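 active = inhibition of the reporter signal at or above 50%; inactive = inhibition below 50%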); conditions: HEK293-TLR3 RL24 IRF3 luciferase reporter, at 10 µM, stronger effect = higher value

| Structure (SMILES) | cell count [1] | inhibition [1] | inhibition of aggregation [2] | nuclei count [2] [%] | inhibition [3] | nuclei count [3] [%] | fluorescence slope [4] | NADPH fluorescence slope [5] | fluorescence slope [6] | inhibition [7] | inhibition [8] |
| --- | --- | --- | --- | --- | --- | --- | --- | --- | --- | --- | --- |
| COC(=O)COc1nc(C)c(Br)c(OC)n1 | 367 | 2.4% (inactive) | -14% (inactive) | 96.9 | -89.5% (inactive) | 110 | -0.615 (inactive) | -1.6e-05 (inactive) | 0.00344 (inactive) | 15.8% (inactive) | 17.1% (inactive) |
| O=C1CCC(=O)N1OCCCOc1ccc(Br)cc1Cl | 490 | 1% (inactive) | 9% (inactive) | 74.1 | -76% (inactive) | 106 | -0.456 (inactive) | 2e-05 (inactive) | 0.00805 (inactive) | 16.1% (inactive) | 18% (inactive) |
| Cc1cc(/C=N/n2cnnc2)c(C)n1-c1ccc(Cl)cc1Cl | 485 | 7.6% (inactive) | -10.2% (inactive) | 94.2 | -275% (inactive) | 135 | -0.294 (inactive) | -3e-05 (inactive) | 0.00517 (inactive) | 17.2% (inactive) | 16.7% (inactive) |
| COc1ccc(-n2nnc3c(=O)n(C/C=C/c4ccccc4)cnc32)cc1 | 585 | -6.7% (inactive) | -19% (inactive) | 102 | -31.4% (inactive) | 115 | -0.218 (inactive) | -1.5e-05 (inactive) | 0.00695 (inactive) | 12.8% (inactive) | 7.09% (inactive) |
| Cc1cnc(C(=O)Nc2ccc(N3CCOCC3)cc2)cn1 | 392 | 3% (inactive) | -7.7% (inactive) | 117 | 4.5% (inactive) | 101 | -0.524 (inactive) | -2.8e-05 (inactive) | 0.00612 (inactive) | -19.8% (inactive) | -62% (inactive) |
| COc1ccc(OCc2cccc(C(=O)O)c2)cc1 | 623 | -1.6% (inactive) | -9.3% (inactive) | 55.9 | 20.3% (inactive) | 111 | -0.511 (inactive) | 5e-05 (inactive) | 0.00513 (inactive) | 46.4% (inactive) | 42.2% (inactive) |
| CCOC(=O)c1cccc(NC(=O)CCn2nnc3ccccc32)c1 | 341 | 1.2% (inactive) | 4.8% (inactive) | 112 | -4.7% (inactive) | 118 | -0.457 (inactive) | -2.8e-05 (inactive) | 0.00454 (inactive) | 18.4% (inactive) | 8.84% (inactive) |
